This is a sample that favours compounds with a hit; in the whole collection about 3.3% have one here.
PMI act = activators of human PMI, primary screen, biochemical, fluorescence intensity, near-Km mannose 6-phosphate. Mannose-6-phosphate isomerase (Homo sapiens), P34949. purified human PMI, coupled resazurin fluorescence, 20 min; active compounds read high; 1 = vehicle control, 0 substrate-free wells. activation factor at 20 µM. 0.005% of 190,000 active;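 active = activation factor of 2 or more at 20 µM, relative to plate controls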
ABCB1 inh = ABCB1 efflux pump inhibitors, primary screen, cell-based, multiplex, flow cytometry, ABCG2 counter-screen. ATP-dependent translocase ABCB1 (Homo sapiens), P08183. CCRF-Adr cells, JC-1 efflux. inhibition, % at 6.6 µM. 0.067% of 190,000 active. AID 1326, 2008; in the data active = inhibition above about 40%;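 also: 0% = vehicle and 100% = reference inhibitor; higher value means more JC-1 retained so stronger ABCB1 efflux block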
ABCG2 block = ABCG2 efflux pump inhibitors, primary screen, multiplex with ABCB1, IgMXP3 cells, flow cytometry; Broad substrate specificity ATP-binding cassette transporter ABCG2 (Homo sapiens), Q9UNQ0; JC-1 efflux; 0.1% of 190,000 active; inhibition, % at 6.6 µM;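 active = inhibition above 80%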;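 also: 0% = DMSO and 100% = nicardipine control wells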
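material = IgMXP3 (ABCG2) plus far-red-tagged CCRF-Adr (ABCB1) cells | amount = 3 million cells/mL, equal mix of both lines | also added = JC-1 transporter substrate | dosing = one concentration, 6.6 µM final | schedule = 10 min at 25 °C | measured by = flow cytometric JC-1 green MFI at 530 nm | read-out basis = percent efflux inhibition, scaled nicardipine 100% to DMSO 0%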
ROMK mod = ROMK potassium channel modulators, primary screen, cell-based, thallium flux, MLSMR library; B-score at 10 µM; 2% of 130,000 active; ATP-sensitive inward rectifier potassium channel 1 (Homo sapiens), P48048; Tet-inducible ROMK, thallium flux fluorescence; actives lie on both sides;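 active = signal ratio slope over the read window, or its plate-corrected B-score, at least 3 SD from the plate mean, either direction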;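 also: B-score of the F/F0 ratio slope over 7 to 12 s after thallium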
Target sequence (P48048 whole entry, looked up): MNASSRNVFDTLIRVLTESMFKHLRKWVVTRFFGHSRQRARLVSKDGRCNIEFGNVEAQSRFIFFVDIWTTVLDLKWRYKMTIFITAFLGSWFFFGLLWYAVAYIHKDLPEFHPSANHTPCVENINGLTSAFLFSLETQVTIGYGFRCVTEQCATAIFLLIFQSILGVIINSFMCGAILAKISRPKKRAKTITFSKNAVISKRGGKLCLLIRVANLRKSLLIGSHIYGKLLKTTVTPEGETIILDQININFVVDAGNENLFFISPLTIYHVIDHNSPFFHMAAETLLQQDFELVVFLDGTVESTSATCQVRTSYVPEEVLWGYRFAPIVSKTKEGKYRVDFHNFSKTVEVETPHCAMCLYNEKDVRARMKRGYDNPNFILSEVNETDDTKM
Cl transport mod = KCC2 cotransporter modulators, thallium flux, primary screen, cell-based, HEK293 KCC2, FluoZin-2 fluorescence, MLSMR. KCC2 cells, thallium flux FluoZin-2 fluorescence. Solute carrier family 12 member 5 (Homo sapiens), Q9H2X9. B-score of Tl+ flux slope (higher = more flux/activation; lower = inhibition) at 10 µM. 2.2% of 190,000 active. AID 1456, 2008;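 active = thallium flux slope and its plate-corrected score both differing from the plate sample mean at a set confidence after two filtering rounds, in either direction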;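 also: slope of fluorescence scaled to starting intensity during 10 to 20 s after thallium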
PMI act hi M6P = human PMI activators, high substrate, primary screen, biochemical, fluorescence intensity, near-saturating mannose 6-phosphate. activation factor at 20 µM. coupled PMI enzyme assay, resazurin fluorescence, 20 min; active compounds read high; 1 = untreated enzyme, 0 = substrate-free blank. Mannose-6-phosphate isomerase (Homo sapiens), P34949. AID 1216, 2008. 0.34% of 190,000 active;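 active = activation factor of 2 or more at 20 µM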
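Material: human phosphomannose isomerase with PGI, G6PDH, diaphorase coupling enzymes / Reagent: Man-6-P substrate 1.0 mM / Dosing: single compound dose of 20 µM, 1% DMSO final / Incubation: enzyme reaction with compound 20 min at room temperature / Signal: resorufin fluorescence (Ex 544/Em 590 nm) from resazurin via diaphorase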
KCC2 sec1 = KCC2 modulators in sodium-free buffer, confirmation, cell-based, HEK293 KCC2, thallium flux, secondary assay; normalised thallium flux (F/F0 slope) at 10 µM; 15% of 3,700 active; shares compounds with Cl transport mod; FluoZin2 fluorescence; active compounds read high;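 active = thallium flux slope above the same plate's solvent-only control mean plus 3 SD; inconclusive = the two replicate wells disagree; inactive = no significant difference from solvent-only control wells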
KCC2 bumet counter = thallium flux persisting under bumetanide in KCC2 cells, confirmation, counter-screen for KCC2 modulator project, cell-based, HEK293 KCC2, FluoZin2, secondary assay 3; shares compounds with Cl transport mod; HEK293-KCC2 + bumetanide/ouabain; active compounds read high; normalized thallium flux at 10 µM; 49% of 3,700 active; AID 1714, 2009;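 active = thallium entry rate above the same plate's blocked-transporter control wells by more than 3 SD; inconclusive = the two repeat wells disagree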;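 also: raw slope of fluorescence over initial fluorescence between 10 and 20 s after thallium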
KCC2 secondary2 = KCC2 modulators without ouabain present, confirmation, cell-based, HEK293 KCC2, thallium flux, FluoZin2, secondary assay 2; shares compounds with Cl transport mod; thallium flux FluoZin2 fluorescence; actives lie on both sides; F/F0 rise rate, 10–20 s post-thallium; normalized thallium flux at 10 µM; 23% of 3,700 active; AID 1715, 2009;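 active = thallium flux slope more than 3 SD above or below the plate's solvent-only control mean, mostly below; inconclusive = the two repeat wells disagreed; inactive = no significant shift from solvent-only controls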;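 also: raw slope with 0.1% DMSO as baseline and bumetanide as block control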
HEK293 Tl flux = thallium flux modulation in parental HEK cells, confirmation, counter-screen for KCC2 modulator project, cell-based, counterscreen 1; shares compounds with Cl transport mod; HEK293 parental cells, thallium flux FluoZin2, ouabain; baseline-ratio fluorescence slope, 10–20 s after thallium; thallium flux rate (normalised fluorescence) at 10 µM; 46% of 3,700 active;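 active = thallium flux rate significantly above the same plate's solvent-only control wells, beyond their mean plus 3 SD; inconclusive = the two replicate wells gave conflicting results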
KCC2 retest ouab = KCC2 inhibitors and activators, ouabain retest, confirmation, HEK-KCC2 cells | shares compounds with Cl transport mod | HEK293-KCC2, thallium flux FluoZin2 fluorescence; bidirectional: low = inhibitor, high = activator | raw Tl+ flux slope (below DMSO = inhibition, above = activation) at 10 µM | 48% of 3,700 active;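 active = thallium flux slope beyond 3 SD from same-plate DMSO control mean in most replicates, usually higher, sometimes lower; inconclusive = repeat tests gave conflicting results; inactive = no significant difference from controls in most replicates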;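 also: slope of initial-normalized fluorescence between seconds 10 and 20 after thallium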
HEK counter2 = native HEK Tl+ uptake effects, second counter-screen – HEK cells, counterscreen 2, counter-screen for KCC2 modulator project, confirmation. shares compounds with Cl transport mod. HEK293 parental, thallium flux FluoZin-2 fluorescence slope. thallium flux slope at 10 µM. 33% of 3,700 active;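 active = thallium flux slope above the same plate's solvent-control mean plus 3 SD in both duplicate wells; inconclusive = duplicate wells that disagreed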;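 also: run without ouabain in cells lacking the KCC2 cotransporter; slope of fluorescence scaled to its starting value between 10 and 20 s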
The depositor's hits bear a star.

Screening O=C(Cc1csc(-c2ccccc2)n1)NCc1cccs1 returned PMI act 1.1, ABCB1 inh 0.4, ABCG2 block 1.1, ROMK mod -2.18, Cl transport mod -4.58*, PMI act hi M6P 1, KCC2 sec1 0.00539, KCC2 bumet counter 0.0054, KCC2 secondary2 inconclusive, HEK293 Tl flux inconclusive, KCC2 retest ouab 0.0128* and HEK counter2 0.00901.
`C=CCn1cnc2c(c1=O)c1nc3ccccc3nc1n2-c1ccc(Cl)cc1` gave ROMK mod 0.103.
For C=CCN1C(=O)/C(=C/c2ccc(OC(C)=O)c(OCC)c2[N+](=O)[O-])SC1=S the results were PMI act 0.6, ABCB1 inh -0.6, ABCG2 block -0.9, ROMK mod 0.577, Cl transport mod -3.44*, PMI act hi M6P 0.6, KCC2 sec1 0.00577*, KCC2 bumet counter 0.00669, KCC2 secondary2 0.0307, HEK293 Tl flux 0.00498*, KCC2 retest ouab inconclusive and HEK counter2 0.0104.
For S=c1nc(-c2ccc(Br)cc2)[nH]c2ccccc12 the results were Cl transport mod 93.2*, KCC2 sec1 0.0469*, KCC2 bumet counter 0.13*, KCC2 secondary2 0.0782*, HEK293 Tl flux 0.121*, KCC2 retest ouab 0.113* and HEK counter2 0.0917*.
Screening O=C(Nc1ccc(S(=O)(=O)N2CCOCC2)cc1)c1cccs1 returned PMI act 1, ABCB1 inh 0.3, ABCG2 block 5.8, ROMK mod 0.308, Cl transport mod -0.143 and PMI act hi M6P 1.
Screening C=CCn1c(O)c(N=NC(=S)Nc2cccc(OC)c2)c2ccccc21 returned PMI act 1.1, ABCB1 inh -7.3, ABCG2 block -19.2, ROMK mod 0.466, Cl transport mod 70.7*, PMI act hi M6P 1.1, KCC2 sec1 0.0202*, KCC2 bumet counter 0.109*, KCC2 secondary2 0.0308, HEK293 Tl flux 0.041*, KCC2 retest ouab 0.0521* and HEK counter2 0.0134*.
For O=C(NC(=S)N1CCCc2ccccc21)c1ccco1 the results were PMI act 0.8, ABCB1 inh -0.8, ABCG2 block -5.4, Cl transport mod 3.32 and PMI act hi M6P 0.9.
Screening C=CCN1c2ccccc2[C@]23C[C@@H](C(=O)OC)N(C(=O)NCCC)C2=NC(C(=O)OC)=C(C(=O)OC)[C@H]13 returned Cl transport mod 0.288.
For CCCc1cc(C(=O)NNC(=S)Nc2cccc(C)c2)cs1 the results were PMI act 0.9, ABCB1 inh -0.3, ABCG2 block 4.8, Cl transport mod 31*, PMI act hi M6P 1, KCC2 sec1 0.00583, KCC2 bumet counter 0.0829*, KCC2 secondary2 0.0627*, HEK293 Tl flux 0.0771*, KCC2 retest ouab 0.0652* and HEK counter2 0.0442*.
For COc1ccc(C(C(N)=O)c2ncc(C(F)(F)F)cc2Cl)cc1OC (centres undefined) the results were PMI act 1.1, ABCB1 inh 0.7, ABCG2 block 2.6, ROMK mod 0.878, Cl transport mod -0.0486 and PMI act hi M6P 1.
Cc1onc(-c2c(F)cccc2Cl)c1C(=O)NCc1ccccn1 was read as PMI act 1.1, ABCB1 inh 0.5, ABCG2 block 0.6, Cl transport mod -4.92*, PMI act hi M6P 1.1, KCC2 sec1 inconclusive, KCC2 bumet counter inconclusive, KCC2 secondary2 inconclusive, HEK293 Tl flux 0.0079, KCC2 retest ouab 0.0225 and HEK counter2 0.0111.
`Cc1nc(Sc2ccc(Br)cc2)c(C#N)c(C)c1[N+](=O)[O-]` gave Cl transport mod 0.688.
COC(=O)c1sc(-c2ccc(Cl)cc2)cc1NC(=O)/C=C/C(=O)O was read as ROMK mod 1.19, Cl transport mod -4.14*, KCC2 sec1 0.00955, KCC2 bumet counter 0.00797*, KCC2 secondary2 0.0297, HEK293 Tl flux 0.00752, KCC2 retest ouab 0.014* and HEK counter2 0.0119.
